KCC2 mod = KCC2 cotransporter modulators, thallium flux, primary screen, cell-based, HEK293 KCC2, FluoZin-2 fluorescence, MLSMR | Solute carrier family 12 member 5 (Homo sapiens), Q9H2X9 | KCC2 cells, thallium flux FluoZin-2 fluorescence | B-score of Tl+ flux slope (higher = more flux/activation; lower = inhibition) at 10 µM | actives 2.2% (n = 190,000);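 active means thallium flux slope and its plate-corrected score both differing from the plate sample mean at a set confidence after two filtering rounds, in either direction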;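 further: slope of fluorescence scaled to starting intensity during 10 to 20 s after thallium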
Dynein cargo inh = inhibitors of GR-EGFP nuclear translocation, primary screen, dynein cargo transport inhibitor project, imaging, high-content, 3617.4 mouse cells; test concentration mostly 20 µM; stimulated with dexamethasone, 1 µM; active compounds read low; z-score, hits read low; actives 0.47% (n = 220,000); AID 1381, 2008;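 active means plate z-score of nuclear minus cytoplasmic receptor signal below a set negative limit, without overly bright fluorescence or cell loss, cut at about -3.5 in these data, passing the limit was not always enough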;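 further: z-score of nuclear minus cytoplasmic ring GR-EGFP intensity difference per well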
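medium = tetracycline-free induction medium containing charcoal-stripped FBS | also added = 1.0 µM final dexamethasone stimulus | schedule = 48 h induction, 1 h compound, 30 min dex at 37 °C | technique = fixed, Hoechst-stained cells imaged at 10x for EGFP | measure = GR-EGFP nuclear translocation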
Autophagy mod = autophagy modulators in MEF cells, primary screen, imaging, high-content, MEF GFP-LC3. MEF GFP-LC3 puncta imaging; test concentration mostly 10 µM. calls only at 10 µM (by protocol). actives 0.98% (n = 190,000);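 active means percentage of spot-positive cells more than 3 SD above its plate mean, without a fluorescence outlier flag or 80% toxicity; inconclusive means no clear call, values can overlap the other calls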;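 further: spot-positive cell cutoff set from DMSO-treated cells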
ROMK primary = ROMK potassium channel modulators, primary screen, cell-based, thallium flux, MLSMR library; Tet-inducible ROMK, thallium flux fluorescence; actives lie on both sides; B-score at 10 µM; actives 2% (n = 130,000); ATP-sensitive inward rectifier potassium channel 1 (Homo sapiens), P48048;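 active means signal ratio slope over the read window, or its plate-corrected B-score, at least 3 SD from the plate mean, either direction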;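 further: B-score of the F/F0 ratio slope over 7 to 12 s after thallium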
Target sequence (P48048 whole entry, looked up): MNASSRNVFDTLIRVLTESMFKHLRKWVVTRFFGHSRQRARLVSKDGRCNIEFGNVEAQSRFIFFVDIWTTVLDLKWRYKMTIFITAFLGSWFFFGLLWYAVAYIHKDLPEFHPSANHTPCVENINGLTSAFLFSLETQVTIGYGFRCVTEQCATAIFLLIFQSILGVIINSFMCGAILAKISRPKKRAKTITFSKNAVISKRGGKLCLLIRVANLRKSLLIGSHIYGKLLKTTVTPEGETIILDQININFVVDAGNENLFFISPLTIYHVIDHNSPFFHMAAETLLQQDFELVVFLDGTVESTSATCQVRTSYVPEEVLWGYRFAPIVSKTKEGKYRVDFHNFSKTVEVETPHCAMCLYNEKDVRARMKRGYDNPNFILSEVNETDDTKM
Redox H2O2 prof = compounds producing H2O2 with reducing agent – biochemical, NIH compound library profiling, artefact control for MLSCN library redox annotation, primary screen; activation, % at 10 µM; actives 0.03% (n = 200,000); DTT-dependent redox cycling H2O2, phenol red/HRP absorbance; 100% = 100 µM peroxide control, 0% = buffer;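 active means activation of at least 50% relative to the plate's high and low controls in the primary single-dose screen; inactive means activation below 50%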;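 further: compound incubated with DTT at 0.8 mM final as the reducing agent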
ROMK hit retest = ROMK channel modulator hit retest, confirmation, cell-based, thallium flux, duplicate, resupplied hits. fluorescence ratio; active compounds read low. shares compounds with ROMK primary. normalized thallium flux (F/F0 slope) at 10 µM. actives 54% (n = 3,000);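 active means Flux at 10 µM at least 3 SD below or above vehicle control mean in one or both replicates; inconclusive means no clear call, values can overlap the other calls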
Starred values were filed as active, the others as inactive; i = inactive; ? = inconclusive; . = no result shown; + = active, no number. In the library only some 4.1% were active in any assay of this set; here they are far more common.

SMILES	KCC2 mod	Dynein cargo inh	Autophagy mod	ROMK primary	Redox H2O2 prof	ROMK hit retest
CC1(C)NC(=O)N(CC(O)COc2ccc(-c3ccc(C#N)cc3)cc2)C1=O (stereo unspecified)	.	-1.1	i	19*	-2	0.077
Cc1ccc(S(=O)(=O)N(C)c2ccc(C(=O)N3CCN(Cc4ccc5c(c4)OCO5)CC3)cc2)cc1	.	0.11	i	-5*	0	0.063*
CCOC(=O)C(=NCCCN(C)C)NNc1cc(C(F)(F)F)ccc1Cl	0.38	0.48	i	-2.7*	0	0.059*
COc1cccc(-c2csc(N3CCN(C(=O)C4CCCCC4)CC3)n2)c1	-1.1	0.81	i	.	-2	?
COC(=O)Cn1cc(/C=C(/C#N)C(=O)N2CCOCC2)c2ccccc21	.	-1.1	i	.	-2	.
Oc1ccc(/C=N/Nc2cc(N3CCCC3)nc(N3CCCC3)n2)cc1	0.85	0.36	i	0.66	-8	.
COC(=O)[C@@H]1C[C@@]2(O)[C@@H](O)[C@@H](O)[C@@H](O)C[C@H]2N1Cc1ccc(C(F)(F)F)cc1	-0.064	1.2	.	.	.	0.072
COc1ccccc1NS(=O)(=O)c1cccc(N=C2N=C(N)c3ccccc32)c1	0.07	-0.43	i	.	0	0.081
O=C(O)c1ccoc1CN1CCCCC1	.	-0.2	i	1.7*	3	0.075
CCOC(=O)NC(Nc1ccc(C)cn1)(C(F)(F)F)C(F)(F)F	0.28	0.33	i	0.045	1	.
COc1cccc(/C=N/n2c(N)nc3ccccc32)c1OC	0.031	-0.9	i	6.6*	0	0.11*
O=c1[nH]c2ccccc2nc1/C=C(\O)c1cccs1	-0.14	0.35	i	-2.5*	-1	0.045*
COc1ccc(N2CCN(C(=O)NCc3ccc(OC)c(Cl)c3)CC2)cc1	0.55	0.96	i	-0.86	-2	.
C/C(CCS(=O)(=O)c1ccccc1)=N/O	0.9	-0.23	i	0.79	-1	.
CSc1ccc(NC(=O)c2cccnc2)cc1C#N	-1.3	0.44	i	-0.0092	0	.
O=C(c1ccc(CNc2c(N3CCCC3)c(=O)c2=O)cc1)N1CCN(C2CCCCC2)CC1	1.2	-0.85	i	3.7*	0	0.085
Cc1ccc(N/C(N)=N/c2nc(CSc3nnc(C)s3)cc(=O)[nH]2)c(C)c1	0.85	1.6	i	6.3*	1	0.086
COc1ccc(N/C(N)=N/c2nc(CSc3nnc(C)s3)cc(=O)[nH]2)cc1	-0.27	-0.65	i	3.9*	-1	0.079
COc1ccc(C)cc1NC(=O)CN(c1ccc(F)cc1)S(C)(=O)=O	-0.038	-0.94	i	.	-4	.
COc1ccc(CNC(=O)C(=O)NCCCn2ccnc2)cc1	.	-0.86	i	-0.049	0	.
CC(C)C[C@@H](CSc1ccc(Br)cc1)N1CCN(C)CCC1=O	0.56	-0.24	.	.	.	0.075
O=C(CCl)Nc1cccc(S(=O)(=O)NC2=NCCC2)c1	0.61	-0.81	.	.	.	.
CC(=O)Nc1cccc(NC=C(C#N)C#N)c1	1	-0.45	i	-0.44	0	.
CC(C)CC(=O)Nc1ccccc1N1CCCC1	0.16	1.5	i	-6*	0	0.073
O=C(N/N=C/c1ccccn1)c1cccc(S(=O)(=O)N2CCCC2)c1	-0.11	-0.61	.	.	.	.
SMILES	KCC2 mod	Dynein cargo inh	Autophagy mod	ROMK primary	Redox H2O2 prof	ROMK hit retest
CCc1c(C)nc2ncnn2c1N1CCC(C(=O)Nc2cccc(C(C)=O)c2)CC1	0.42	-0.085	i	.	0	?
CCOC(=O)c1ccc(NC(=O)Nc2c(C)nn(C)c2C)cc1	.	0.13	i	.	1	.
c1coc(CNc2ncnc3c2oc2ccccc23)c1	.	-0.73	i	-3.5*	-1	0.061*
Cc1cc(/C=N/n2cnnc2)c(C)n1-c1cc(Cl)ccc1Cl	-0.86	0.61	i	.	1	?
Cc1ccc(SCCC(=O)OCC(=O)NCC2CCCCC2)cc1	-0.95	-0.28	i	3*	0	0.077
CC(=O)[C@H]1CC[C@H]2[C@@H]3CCC4=CC(=O)CC[C@]4(C)[C@H]3CC[C@]12C	-1.5	-0.23	i	.	0	0.065*
Nc1ncnc(N2CCc3ccccc32)c1[N+](=O)[O-]	0.13	0.22	i	0.43	1	.
COc1cccc(/C=C(/C#N)c2ccc(Cl)cc2)c1OCc1cccc(C(=O)O)c1	-2.3	1.4	i	2.4*	0	0.078
COc1cc(/C=C2\CC/C(=C\c3cc(OC)c(OC)c(OC)c3)C2=O)cc(OC)c1OC	0.079	0.076	i	-0.032	4	.
O=C(O)c1cccnc1SCC(=O)N1CCCCCC1	-0.55	-0.61	i	.	1	.
CC(C)C(c1nnnn1Cc1ccccc1)N1CCN(Cc2ccc3c(c2)OCO3)CC1 (stereo unspecified)	-1.4	0.46	i	.	-1	0.056*
Cc1cccc(Cc2c(C)nc3c(C(=O)N4CCN(Cc5ccc6c(c5)OCO6)CC4)cnn3c2C)c1	-0.77	-0.27	i	.	2	0.046*
O=C(NCCN1C(=O)S/C(=C\c2ccccc2)C1=O)c1cc(S(=O)(=O)N2CCOCC2)c(Cl)cc1Cl	0.024	-1.3	i	.	1	.
COc1ccc2c(c1)c1nc3ccccc3nc1n2Cc1ccc(OC(C)C)c(OC)c1	-0.13	-1.7	+	-3.4*	2	0.057*
Cn1ncc(Cl)c1C(=O)Nc1cccc(Cl)c1	1.1	0.25	i	0.36	1	.
N#C/C(=C\C1CC=CCC1)c1nc2ccccc2[nH]1 (stereo unspecified)	-0.59	-0.16	i	-7*	2	0.045*
CC1=C(C(=O)OCC(C)C)C(c2cccs2)NC(=S)N1 (stereo unspecified)	0.13	-0.57	i	.	0	.
CC(C)N1CCC(N2CCN(Cc3ccc(-c4ccc(Cl)cc4)o3)CC2CCO)CC1 (stereo unspecified)	-0.53	-0.83	i	-3.7*	-1	0.064*
CC(C(O)C12CC3CC(CC(C3)C1)C2)N1CCCCC1 (stereo unspecified)	0.49	-0.45	i	-0.094	0	.
CC(C)OC(=O)NC(Nc1ccccc1C(=O)O)(C(F)(F)F)C(F)(F)F	0.46	0.2	.	.	.	0.076
Cc1nc(C)c2c(=O)cc(-c3ccccc3)[nH]c2n1	-0.37	-0.5	i	1.2*	0	0.091
